The text below walks through data of ChEMBL document CHEMBL2069242, “Structure and activity relationship in the (S)-N-chroman-3-ylcarboxamide series of voltage-gated sodium channel blockers” (Bioorg Med Chem Lett, 2012).

Data set [1] concerns the target Sodium channel protein type 9 subunit alpha (Homo sapiens, UniProt Q15858). The data set can be described thus: Inhibition of human NaV1.7 expressed in HEK293 cells by whole-cell voltage clamp assay. The class given is cell-based. In a few lines: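 Human NaV1.7 α-subunit stably expressed in HEK293 cells. Currents were recorded by perforated whole-cell automated planar patch clamp (IonWorks Quattro) in D-PBS external solution with 5.5 mM glucose. Cells were held at −65 mV, and a train of eight 30 ms steps to −20 mV at 3 Hz was applied. Half-log serial dilutions were made in DMSO, giving 0.3% DMSO in the recording solution.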

For data set [2], the target named is Sodium channel protein type 5 subunit alpha (Homo sapiens, UniProt Q14524). The data set can be described thus: Inhibition of human NaV1.5 expressed in CHO cells by IonWorks assay. The class given is cell-based. (In general: The patch-clamp technique gives a direct electrical read-out from membranes.)
Data set [3] can be described thus: Solubility of the compound. The class given is physicochemical.
Data set [4] relates to Liver microsomes. In words: Intrinsic clearance in rat liver microsomes assessed per ug of protein. In kind it is ADME, Microsome. In general terms: Microsomes from liver hold many membrane-bound enzymes, among them those of drug oxidation.
Data set [5] deals with Liver microsomes. In words: Intrinsic clearance in human liver microsomes assessed per ug of protein. In kind it is ADME, Microsome.
The target of data set [6] is Voltage-gated inwardly rectifying potassium channel KCNH2 (Homo sapiens, UniProt Q12809). In words: Inhibition of human ERG expressed in CHO cells by IonWorks HT assay. The class given is cell-based.
Data set [7] concerns the target Serotonin (5-HT) receptor (Homo sapiens) (UniProt P30939+P41595+Q13639+P28222+P46098+P08908+P28221+P28223+P28335+P28566+P34969+P50406+P47898+A5X5Y0+O95264+Q70Z44+Q8WXA8). In words: Activity at 5HT receptor. The class given is protein assay.

In brackets after ≈: the same amount, converted by molar mass. Activity calls are given as the source filed them. The calls are words filed in the database; no cut-off is given here. A value given as a limit tells only on which side of the number the result lay.

Sequence of Voltage-gated inwardly rectifying potassium channel KCNH2 (Q12809 whole entry): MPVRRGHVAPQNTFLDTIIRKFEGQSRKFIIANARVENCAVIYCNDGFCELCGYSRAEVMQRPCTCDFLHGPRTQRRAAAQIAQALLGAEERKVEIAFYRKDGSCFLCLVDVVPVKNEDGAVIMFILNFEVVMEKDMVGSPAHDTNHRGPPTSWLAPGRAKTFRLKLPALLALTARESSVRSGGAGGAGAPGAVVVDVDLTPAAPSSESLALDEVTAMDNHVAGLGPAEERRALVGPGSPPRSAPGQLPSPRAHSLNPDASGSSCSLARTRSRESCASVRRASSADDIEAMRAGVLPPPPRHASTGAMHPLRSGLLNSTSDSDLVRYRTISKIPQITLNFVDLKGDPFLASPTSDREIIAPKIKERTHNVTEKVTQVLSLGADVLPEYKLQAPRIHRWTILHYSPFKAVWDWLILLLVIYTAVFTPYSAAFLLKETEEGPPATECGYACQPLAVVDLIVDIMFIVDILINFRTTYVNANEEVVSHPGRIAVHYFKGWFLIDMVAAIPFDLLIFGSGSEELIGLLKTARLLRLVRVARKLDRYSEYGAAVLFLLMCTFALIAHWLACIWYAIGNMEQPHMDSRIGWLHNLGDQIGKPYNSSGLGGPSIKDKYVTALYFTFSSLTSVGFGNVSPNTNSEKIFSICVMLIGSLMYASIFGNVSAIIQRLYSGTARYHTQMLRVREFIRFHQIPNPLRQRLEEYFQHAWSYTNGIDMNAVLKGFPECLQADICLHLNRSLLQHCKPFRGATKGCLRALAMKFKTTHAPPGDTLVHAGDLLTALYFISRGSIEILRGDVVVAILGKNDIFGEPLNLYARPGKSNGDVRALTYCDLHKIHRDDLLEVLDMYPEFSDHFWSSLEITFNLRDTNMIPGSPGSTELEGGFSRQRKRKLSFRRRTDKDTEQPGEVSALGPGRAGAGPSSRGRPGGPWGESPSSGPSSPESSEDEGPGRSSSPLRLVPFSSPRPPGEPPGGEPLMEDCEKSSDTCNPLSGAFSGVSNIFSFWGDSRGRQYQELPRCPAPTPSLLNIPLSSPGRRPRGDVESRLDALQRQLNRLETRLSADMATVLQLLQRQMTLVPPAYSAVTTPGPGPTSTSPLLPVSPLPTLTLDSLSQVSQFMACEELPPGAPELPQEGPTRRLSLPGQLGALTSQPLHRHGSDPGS
Sequence of Sodium channel protein type 9 subunit alpha (Q15858 whole entry): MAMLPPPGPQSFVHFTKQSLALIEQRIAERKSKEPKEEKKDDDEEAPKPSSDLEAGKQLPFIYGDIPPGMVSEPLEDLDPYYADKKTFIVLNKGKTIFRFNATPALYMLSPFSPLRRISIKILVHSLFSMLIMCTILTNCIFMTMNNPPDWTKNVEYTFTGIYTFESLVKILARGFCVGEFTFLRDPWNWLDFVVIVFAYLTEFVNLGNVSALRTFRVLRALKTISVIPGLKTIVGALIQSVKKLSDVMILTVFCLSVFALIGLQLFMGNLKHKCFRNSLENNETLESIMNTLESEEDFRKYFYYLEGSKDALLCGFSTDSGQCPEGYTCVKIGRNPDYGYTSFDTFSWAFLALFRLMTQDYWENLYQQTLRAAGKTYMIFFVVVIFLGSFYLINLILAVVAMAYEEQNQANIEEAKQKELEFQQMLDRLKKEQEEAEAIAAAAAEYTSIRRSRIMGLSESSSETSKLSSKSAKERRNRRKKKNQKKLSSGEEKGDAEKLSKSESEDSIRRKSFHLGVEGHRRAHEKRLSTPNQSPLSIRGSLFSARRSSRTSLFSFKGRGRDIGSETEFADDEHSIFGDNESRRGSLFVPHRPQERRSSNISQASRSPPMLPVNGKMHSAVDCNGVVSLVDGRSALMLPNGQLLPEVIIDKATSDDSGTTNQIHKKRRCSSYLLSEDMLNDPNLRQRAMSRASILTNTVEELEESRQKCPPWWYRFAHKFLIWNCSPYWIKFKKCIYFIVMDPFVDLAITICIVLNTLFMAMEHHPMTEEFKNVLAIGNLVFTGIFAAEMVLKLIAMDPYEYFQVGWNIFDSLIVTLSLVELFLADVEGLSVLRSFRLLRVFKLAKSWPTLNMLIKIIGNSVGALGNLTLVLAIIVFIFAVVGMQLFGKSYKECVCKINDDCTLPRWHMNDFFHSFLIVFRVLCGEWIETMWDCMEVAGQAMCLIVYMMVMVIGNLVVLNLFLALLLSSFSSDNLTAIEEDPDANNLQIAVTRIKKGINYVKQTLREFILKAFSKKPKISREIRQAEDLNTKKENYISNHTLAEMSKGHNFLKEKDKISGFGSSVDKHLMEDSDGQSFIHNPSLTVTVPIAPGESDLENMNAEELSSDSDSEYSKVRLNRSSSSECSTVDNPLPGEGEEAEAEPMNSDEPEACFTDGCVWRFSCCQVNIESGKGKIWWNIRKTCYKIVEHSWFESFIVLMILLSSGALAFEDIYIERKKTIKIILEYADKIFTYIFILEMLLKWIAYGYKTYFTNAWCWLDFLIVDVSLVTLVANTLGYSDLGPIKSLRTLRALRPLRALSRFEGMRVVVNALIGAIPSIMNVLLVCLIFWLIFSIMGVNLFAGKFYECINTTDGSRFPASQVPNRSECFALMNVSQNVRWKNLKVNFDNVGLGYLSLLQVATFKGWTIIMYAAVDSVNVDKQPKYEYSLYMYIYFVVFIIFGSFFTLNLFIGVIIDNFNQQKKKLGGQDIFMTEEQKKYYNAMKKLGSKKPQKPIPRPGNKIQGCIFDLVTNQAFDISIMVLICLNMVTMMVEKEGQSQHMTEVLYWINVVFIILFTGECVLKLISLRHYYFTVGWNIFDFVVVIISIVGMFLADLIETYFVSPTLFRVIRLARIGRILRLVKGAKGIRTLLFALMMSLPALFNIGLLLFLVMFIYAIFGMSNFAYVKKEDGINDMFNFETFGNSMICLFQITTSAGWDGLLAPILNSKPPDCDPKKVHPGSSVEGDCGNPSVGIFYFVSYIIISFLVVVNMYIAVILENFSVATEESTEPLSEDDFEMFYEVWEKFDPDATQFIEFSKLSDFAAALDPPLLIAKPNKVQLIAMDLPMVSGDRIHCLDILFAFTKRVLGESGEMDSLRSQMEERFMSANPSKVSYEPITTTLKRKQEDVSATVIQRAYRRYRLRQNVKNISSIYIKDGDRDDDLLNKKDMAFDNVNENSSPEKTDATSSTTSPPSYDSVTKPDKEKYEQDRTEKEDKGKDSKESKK
Sequence of Sodium channel protein type 5 subunit alpha (Q14524 whole entry): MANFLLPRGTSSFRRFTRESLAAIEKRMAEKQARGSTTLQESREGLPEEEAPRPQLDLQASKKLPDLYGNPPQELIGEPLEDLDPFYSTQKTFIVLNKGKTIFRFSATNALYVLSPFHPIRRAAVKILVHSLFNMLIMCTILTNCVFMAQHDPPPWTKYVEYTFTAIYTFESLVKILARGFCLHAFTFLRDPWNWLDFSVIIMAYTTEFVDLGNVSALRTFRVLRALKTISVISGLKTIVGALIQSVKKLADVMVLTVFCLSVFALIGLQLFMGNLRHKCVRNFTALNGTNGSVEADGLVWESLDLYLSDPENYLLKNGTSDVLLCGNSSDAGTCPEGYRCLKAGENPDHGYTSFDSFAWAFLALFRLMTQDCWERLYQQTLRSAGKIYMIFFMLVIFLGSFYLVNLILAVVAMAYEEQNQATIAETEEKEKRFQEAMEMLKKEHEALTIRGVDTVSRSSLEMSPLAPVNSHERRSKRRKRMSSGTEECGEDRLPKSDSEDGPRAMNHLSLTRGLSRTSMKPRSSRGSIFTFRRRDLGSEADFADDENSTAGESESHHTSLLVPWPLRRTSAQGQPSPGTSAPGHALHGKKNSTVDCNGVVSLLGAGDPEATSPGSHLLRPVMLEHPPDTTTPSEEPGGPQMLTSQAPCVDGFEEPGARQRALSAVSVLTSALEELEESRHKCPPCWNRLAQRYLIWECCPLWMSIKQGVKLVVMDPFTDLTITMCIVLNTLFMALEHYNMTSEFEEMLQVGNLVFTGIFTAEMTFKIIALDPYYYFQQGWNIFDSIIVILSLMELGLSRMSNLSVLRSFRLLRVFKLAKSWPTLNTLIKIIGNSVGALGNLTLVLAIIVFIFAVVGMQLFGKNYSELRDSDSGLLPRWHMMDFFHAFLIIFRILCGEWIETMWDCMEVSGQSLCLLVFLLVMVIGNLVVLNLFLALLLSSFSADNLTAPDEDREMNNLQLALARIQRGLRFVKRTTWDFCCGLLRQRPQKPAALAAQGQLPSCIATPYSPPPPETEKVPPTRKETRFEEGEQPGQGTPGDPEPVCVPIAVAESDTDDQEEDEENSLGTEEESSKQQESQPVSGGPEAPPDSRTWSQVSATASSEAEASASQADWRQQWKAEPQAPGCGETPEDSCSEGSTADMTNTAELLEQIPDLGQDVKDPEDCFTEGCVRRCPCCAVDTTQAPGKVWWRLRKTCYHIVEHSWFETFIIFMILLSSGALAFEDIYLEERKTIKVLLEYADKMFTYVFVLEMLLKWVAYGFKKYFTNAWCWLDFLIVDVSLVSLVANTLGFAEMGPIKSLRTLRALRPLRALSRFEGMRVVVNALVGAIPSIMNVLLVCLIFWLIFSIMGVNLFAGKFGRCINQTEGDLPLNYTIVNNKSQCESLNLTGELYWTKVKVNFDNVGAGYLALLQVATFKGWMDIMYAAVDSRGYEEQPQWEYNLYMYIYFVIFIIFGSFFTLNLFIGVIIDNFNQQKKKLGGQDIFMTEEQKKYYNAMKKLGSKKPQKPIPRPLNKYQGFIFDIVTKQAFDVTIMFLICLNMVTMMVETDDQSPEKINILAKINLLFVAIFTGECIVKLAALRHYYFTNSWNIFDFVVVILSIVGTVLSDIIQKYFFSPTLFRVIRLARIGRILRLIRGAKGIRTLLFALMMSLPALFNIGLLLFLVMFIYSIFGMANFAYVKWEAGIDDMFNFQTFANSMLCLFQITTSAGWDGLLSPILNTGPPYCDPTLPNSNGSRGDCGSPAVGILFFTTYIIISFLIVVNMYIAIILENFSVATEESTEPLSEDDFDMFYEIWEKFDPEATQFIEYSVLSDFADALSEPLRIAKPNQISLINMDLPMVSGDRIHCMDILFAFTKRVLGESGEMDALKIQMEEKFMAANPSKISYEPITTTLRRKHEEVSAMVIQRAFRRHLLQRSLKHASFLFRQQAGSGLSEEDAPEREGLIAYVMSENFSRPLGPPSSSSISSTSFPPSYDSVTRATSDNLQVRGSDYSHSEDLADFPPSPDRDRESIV

By IC50 is commonly meant the concentration needed to halve the response being measured. Broadly, the solubility is how much of the substance goes into solution per volume. A low value points to little dissolved substance. For `Cc1cnc(-c2cccc3c2C[C@H](NC(=O)c2ccc(COCC(F)(F)F)nc2)CO3)cn1`, the values for the half-inhibitory concentration (IC50) in data set [1] and in data set [2] were 0.501 µM and 20 µM, respectively. In data set [3], this compound gave a solubility of 82 µM (≈ 37.6 µg/mL). Also, the CLint in data set [4] and in data set [5] was below 10 µL/min/mg each time.
On to `Cc1nn(-c2ccccc2)nc1C(=O)N[C@@H]1COc2cccc(N3CCN(C)CC3)c2C1`, for which the 50% inhibitory concentration (IC50) in data set [1] was 0.316 µM; in data set [2] it was 5.01 µM; in data set [6], 7.94 µM. In data set [3], this compound came in with a solubility of 211 µM (≈ 91.3 µg/mL). The CLint in data set [4] was found to be 4 µL/min/mg; in data set [5], 14 µL/min/mg. In data set [7], the result was Active.
Compound `Cc1nn(CC(C)C)nc1C(=O)N[C@@H]1COc2cccc(-c3cccnc3)c2C1` had an IC50 in data set [2] above 31.6 µM. Moreover, the solubility in data set [3] is 393 µM (≈ 154 µg/mL).
With `O=C(N[C@@H]1COc2cccc(-c3ccc(CO)nc3)c2C1)c1ccc(OCCOCC(F)(F)F)nc1`, the IC50 was 0.158 µM in data set [1], 7.94 µM in data set [2] and 15.8 µM in data set [6]. The solubility in data set [3] worked out at 54 µM (≈ 27.2 µg/mL). The figures for the CLint in data set [4] and in data set [5] were below 10 µL/min/mg and 11 µL/min/mg, respectively.
In data set [2], `COc1ncc(-c2cccc3c2C[C@H](NC(=O)c2ccc(OCC(F)(F)F)nc2)CO3)cn1` showed an IC50 of 6.31 µM. This compound had a solubility in data set [3] below 1 µM. The CLint in data set [4] and in data set [5] was below 10 µL/min/mg throughout.
`O=C(N[C@@H]1COc2cccc(-c3cncnc3)c2C1)c1ccc(OCCC(F)(F)F)nc1`: in data set [2], the IC50 was 3.98 µM. In addition, the concentration in solution in data set [3] (solubility) came to 23 µM (≈ 10.2 µg/mL). Further, the CLint in data set [4] amounted to 38 µL/min/mg; in data set [5], 318 µL/min/mg.
`CN1CCN(c2cccc3c2C[C@H](NC(=O)c2ccc(OCCC(F)(F)F)nc2)CO3)CC1`: the half-inhibitory concentration (IC50) is 0.631 µM in data set [1], 5.01 µM in data set [2] and 12.6 µM in data set [6]. The compound also returned a solubility in data set [3] of 379 µM (≈ 176 µg/mL). Moreover, the CLint in data set [4] and in data set [5] was below 10 µL/min/mg in each case.
As for `O=C(N[C@@H]1COc2cccc(-c3cccnc3)c2C1)c1ccc(OC(F)(F)F)cc1`, in data set [2], the IC50 is 3.16 µM. Moreover, the solubility in data set [3] turned out to be 5 µM (≈ 2.07 µg/mL).
`COc1cnc(-c2cccc3c2C[C@@H](NC(=O)c2ccc(COCC(F)(F)F)nc2)CO3)cn1`: the IC50 in data set [1] is above 10 µM. In addition, the values for the CLint in data set [4] and in data set [5] were 21 µL/min/mg and 16 µL/min/mg, respectively.
As for `CN1CCN(c2cccc3c2C[C@H](NC(=O)c2ccc(OC(F)(F)F)cc2)CO3)CC1`, the results for the half-inhibitory concentration (IC50) in data set [1], in data set [2] and in data set [6] were 2 µM, 2 µM and 7.94 µM, respectively. For the same compound, the solubility in data set [3] came to 27 µM (≈ 11.8 µg/mL). For the same compound, the figures for the CLint in data set [4] and in data set [5] were 18 µL/min/mg and 2.5 µL/min/mg, respectively.
For the compound `O=C(N[C@@H]1COc2cccc(-c3ccnc(CO)c3)c2C1)c1ccc(OCC(F)(F)F)nc1`, the results for the IC50 in data set [1] and in data set [2] were 0.501 µM and 6.31 µM, respectively. For the same compound, the solubility in data set [3] worked out at 17 µM (≈ 7.81 µg/mL). For the same compound, the CLint in data set [4] is below 10 µL/min/mg; in data set [5] it was 15 µL/min/mg. Further, the outcome in data set [7] was inactive.
`CCCCOc1ccc(C(=O)N[C@@H]2COc3cccc(N4CCN(C)CC4)c3C2)cc1`: the IC50 is 1 µM in data set [1], above 6.31 µM in data set [2] and 6.31 µM in data set [6]. In addition, the solubility in data set [3] worked out at 1 µM (≈ 0.424 µg/mL). In addition, the CLint was 82 µL/min/mg in data set [4] and 361 µL/min/mg in data set [5].
On to `O=C(N[C@@H]1COc2cccc(-c3cccnc3)c2C1)c1ccc(OCC(F)(F)F)nc1`, for which, in data set [2], the IC50 is 3.16 µM. Also, the solubility in data set [3] came out at 29 µM (≈ 12.5 µg/mL). Moreover, the CLint in data set [4] came to 64 µL/min/mg; in data set [5] it was 161 µL/min/mg.
As to `CN1CCN(c2cccc3c2C[C@H](NC(=O)c2ccc(OCC(F)(F)F)nc2)CO3)CC1`, the 50% inhibitory concentration (IC50) in data set [1] is 0.794 µM; in data set [2], 5.01 µM; in data set [6] it was 7.94 µM. Further, the concentration in solution in data set [3] (solubility) came to 82 µM (≈ 36.9 µg/mL). In addition, the CLint in data set [4] and in data set [5] was below 10 µL/min/mg each time.
For the compound `Cc1ncc(-c2cccc3c2C[C@H](NC(=O)c2ccc(OCC(F)(F)F)nc2)CO3)cn1`, the IC50 in data set [2] is 5.01 µM; in data set [6], 10 µM. This compound also returned a solubility in data set [3] of 6.5 µM (≈ 2.89 µg/mL). Also, the CLint in data set [4] and in data set [5] was below 10 µL/min/mg throughout.
In turn, `COc1ncc(-c2cccc3c2C[C@H](NC(=O)c2ccc(OCCC(F)(F)F)nc2)CO3)cn1` gave an IC50 in data set [2] of 3.98 µM. Moreover, the solubility in data set [3] worked out at 3 µM (≈ 1.42 µg/mL). The CLint in data set [4] and in data set [5] was below 10 µL/min/mg in each case.
In the case of `Cc1cnc(-c2cccc3c2C[C@H](NC(=O)c2ccc(OCC(F)(F)F)nc2)CO3)cn1`, the figures for the 50% inhibitory concentration (IC50) in data set [1], in data set [2] and in data set [6] were 0.0794 µM, above 3.16 µM and above 31.6 µM, respectively. Further, the solubility in data set [3] is below 1 µM. Also, the CLint was below 10 µL/min/mg in data set [4] and 16 µL/min/mg in data set [5].
With `Cc1ccc(-n2nc(C)c(C(=O)N[C@@H]3COc4cccc(N5CCN(C)CC5)c4C3)n2)c(C)c1`, the values for the half-maximal inhibitory concentration (IC50) in data set [1] and in data set [2] were 0.158 µM and 2.51 µM, respectively. In data set [3], this compound yielded a solubility of 4 µM (≈ 1.84 µg/mL). Moreover, in data set [4], the CLint was determined as 9 µL/min/mg. For the same compound, in data set [5], the CLH result is listed as “Stable”.
Take `CC(O)c1ccc(-c2cccc3c2C[C@H](NC(=O)c2ccc(OCCOCC(F)(F)F)nc2)CO3)cn1` (some centres undefined): the IC50 is 0.794 µM in data set [1] and 10 µM in data set [2]. In data set [3], the concentration in solution (solubility) was 18 µM (≈ 9.32 µg/mL). Besides, the CLint in data set [4] was below 10 µL/min/mg; in data set [5], 12 µL/min/mg.
With `O=C(N[C@@H]1COc2cccc(-c3ccncc3)c2C1)c1ccc(OCC(F)(F)F)nc1`, the concentration for half-maximal inhibition (IC50) in data set [2] was 3.16 µM; in data set [6], 6.31 µM. Further, the solubility in data set [3] was found to be 9 µM (≈ 3.86 µg/mL). Besides, the CLint was determined as 77 µL/min/mg in data set [4] and 59 µL/min/mg in data set [5].
Compound `COc1ncc(-c2cccc3c2C[C@H](NC(=O)c2ccc(OCC(F)(F)F)nc2)CO3)cc1F` had a 50% inhibitory concentration (IC50) in data set [2] of 3.98 µM. In addition, the solubility in data set [3] is 1.1 µM (≈ 0.525 µg/mL). For the same compound, the CLint in data set [4] worked out at 10 µL/min/mg; in data set [5] it was 19 µL/min/mg.
Consider `Cc1nn(-c2ccccc2)nc1C(=O)N[C@@H]1COc2cccc(-c3ccncc3)c2C1`, for which the concentration for half-maximal inhibition (IC50) is above 31.6 µM in data set [2] and 3.98 µM in data set [6]. In addition, the solubility in data set [3] is 2 µM (≈ 0.823 µg/mL).
For `COc1cnc(-c2cccc3c2C[C@H](NC(=O)c2ccc(OCC(F)(F)F)nc2)CO3)cn1`, the values for the IC50 in data set [1], in data set [2] and in data set [6] were 0.126 µM, above 25.1 µM and above 31.6 µM, respectively. This compound had a solubility in data set [3] below 1 µM. The CLint in data set [4] and in data set [5] was 14 µL/min/mg throughout.
For `COCCn1nc(C)c(C(=O)N[C@@H]2COc3cccc(-c4ccncc4)c3C2)n1`, the IC50 in data set [1] was 25.1 µM; in data set [2] it was above 31.6 µM. This compound also registered a solubility in data set [3] of 306 µM (≈ 120 µg/mL).
`Cc1cc(-c2cccc3c2C[C@H](NC(=O)c2ccc(OCCOCC(F)(F)F)nc2)CO3)cnc1CO`: the concentration for half-maximal inhibition (IC50) was 0.794 µM in data set [1] and 5.01 µM in data set [2]. This compound displayed a solubility in data set [3] of 18 µM (≈ 9.32 µg/mL).
On to `COc1ncc(-c2cccc3c2C[C@H](NC(=O)c2ccc(COCC(F)(F)F)nc2)CO3)cn1`, for which the half-inhibitory concentration (IC50) in data set [1] is 0.251 µM; in data set [2] it was 10 µM; in data set [6], 15.8 µM. The solubility in data set [3] worked out at 145 µM (≈ 68.8 µg/mL). The CLint in data set [4] and in data set [5] was below 10 µL/min/mg in each case.
`O=C(N[C@@H]1COc2cccc(-c3ccncc3)c2C1)c1ccc(OC(F)(F)F)cc1`: the IC50 in data set [1] was 1 µM; in data set [2], 3.98 µM; in data set [6], 2.51 µM. Further, the concentration in solution in data set [3] (solubility) was 2 µM (≈ 0.829 µg/mL). The compound also returned a CLint in data set [5] of 78 µL/min/mg.
`COCCn1nc(C)c(C(=O)N[C@@H]2COc3cccc(-c4cccnc4)c3C2)n1` had a 50% inhibitory concentration (IC50) in data set [2] above 31.6 µM. Moreover, in data set [3], the concentration in solution (solubility) came to 396 µM (≈ 156 µg/mL).
